Drawing on ChEMBL document CHEMBL1142170, “Mechanism of activation of beta-D-2'-deoxy-2'-fluoro-2'-c-methylcytidine and inhibition of hepatitis C virus NS5B RNA polymerase” (Antimicrob Agents Chemother, 2007), this text covers Ki for three molecules.

The term Ki denotes a measure of affinity in units of concentration, obtained from inhibition or displacement.

Experiment [1] in a line: Inhibition of HCV NS5B RNA polymerase S282T mutant assessed as incorporation of 32P-UMP into RNA. More on the design: species or system Hepacivirus hominis. An outline of the steps:
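Purified 21-aa C-terminally truncated NS5B (S282T; wild type for comparison) on minus-IRES template, run in 50 mM HEPES pH 7.5 with 1 mM MgCl2, 0.75 mM MnCl2, 2 mM DTT and [α-32P]UTP at 27°C. Natural substrate and inhibitor were both varied against fixed remaining NTPs (UTP 10 μM, others 100 μM). Product was membrane-captured and counted. Ki was obtained by fitting a competitive inhibition equation.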

Experiment [2] is described as follows: Inhibition of HCV NS5B RNA polymerase assessed as incorporation of 32P-UMP into RNA. More on the design: species or system Hepacivirus hominis. The method in brief:
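Steady-state Ki against truncated NS5B (wild-type and S282T) on minus IRES template, 27°C, HEPES pH 7.5 with Mg2+/Mn2+/DTT and [α-32P]UTP. For ATP analog, UTP 10, GTP and CTP 100 μM, ATP and inhibitor varied. For CTP analogs, UTP 10, ATP and GTP 100 μM, CTP and inhibitor varied. Membrane-bound product counted, rates fit to competitive inhibition.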

Molecules are shown by their SMILES.

As to `C[C@@]1(O)[C@H](O)[C@@H](COP(=O)(O)OP(=O)(O)OP(=O)(O)O)O[C@H]1n1ccc(N)nc1=O` [2'-C-METHYLCYTIDINE TRIPHOSPHATE], the inhibition constant Ki worked out at 3.8 µM in experiment [1] and 1.6 µM in experiment [2].
Take `C[C@@]1(F)[C@H](O)[C@@H](COP(=O)(O)OP(=O)(O)OP(=O)(O)O)O[C@H]1n1ccc(N)nc1=O` [PSI-6130-TP]: the inhibitory constant (Ki) is 2.5 µM in experiment [1] and 4.3 µM in experiment [2].
For the molecule `C[C@@]1(O)[C@H](O)[C@@H](COP(=O)(O)OP(=O)(O)OP(=O)(O)O)O[C@H]1n1cnc2c(N)ncnc21`, the Ki in experiment [1] came to 21.8 µM; in experiment [2], 1.5 µM.
